Measurements published in ChEMBL document CHEMBL4513216, “Probing the Open Global Health Chemical Diversity Library for Multistage-Active Starting Points for Next-Generation Antimalarials” (ACS Infect Dis, 2020).

Experiment: Toxicity liver stage against HepG2, at 10uM
Assay type: cell-based
Design: test concentration 10 uM, cell line HepG2-A16-CD81EGFP
Conditions: human, HepG2-A16-CD81EGFP cells; read-out: INHIBITION
In short: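 Uninfected HepG2-A16-CD81EGFP cells, 3 × 10^3 per well, 1536-well, plated on prespotted compound at 10 μM final, parasite-free screening media added to match infected plates; puromycin 10 μM positive, DMSO 0.5% negative; run in parallel with 48 h PbLuc assay at 37 °C, 5% CO2; viability by CellTiter-Glo luminescence, normalized to controls.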

SMILES | cytotoxicity at 10 µM [%]
Cc1cc(C)c(C(=O)N2CCC3(CCCNC3)C2)cc1C (stereo unspecified) | 2.52
CCOc1ncccc1NC(=O)N1CCCC1c1cc(C)no1 (stereo unspecified) | 0.87
Cc1cccc(CN2CCN(c3nc(CO)cs3)CC2)c1 | -11.6
CSc1nc(C)cc(N2CCC(c3ncc[nH]3)CC2)n1 | -10.6
CC(C)N1CCC(C(=O)N2CCC(C(O)c3nccn3C)CC2)CC1 (stereo unspecified) | -2.7
CN(C)C(=O)CCC(=O)NCc1cccnc1-n1cnc2ccccc21 | -3.97
CC(c1nc(C2CC2)no1)N(C)Cc1cccc(F)c1 (stereo unspecified) | -5.43
CC(C)CN1CCC(C(=O)NCCNC(=O)c2ccoc2)CC1 | 0.335
CC(=O)N1CCC(C)(c2cc[nH]n2)CC1 | -4.07
O=C(Cc1csc(-c2ccco2)n1)N1CCN(c2ccccc2O)CC1 | -10.7
Cc1csc(N2CCN(CC(=O)Nc3ccncc3)CC2C)n1 (stereo unspecified) | 29.3
COCCc1noc(CN2CCN(CC(O)c3ccccc3)CC2)n1 (stereo unspecified) | 2.67
Cc1cc(C2CCCN(Cc3cccnc3)C2)n[nH]1 (stereo unspecified) | 9
c1ccc(CCN2CCOC(Cn3cccn3)C2)nc1 (stereo unspecified) | -4.48
Cc1n[nH]c(C)c1CCC(=O)N1CCC(O)(CN2CCN(C)CC2)C1 (stereo unspecified) | -6.13
O=C(CO)N1CCCC(c2cc(C(F)(F)F)[nH]n2)C1 (stereo unspecified) | -5.12
CCN(CC)S(=O)(=O)c1ccc(C(=O)NC(C)(C)C)cc1 | -6.79
COc1ccccc1CN1CC[C@H]2C[C@@H](C(=O)N3CCCC3)O[C@H]2C1 | 7.28
COc1cc(CNC(=O)C2CC(=O)N(C(C)C)C2)ccn1 (stereo unspecified) | -5.36
O=C(NCCn1cccn1)C1CCC(=O)N(CC2CCCCC2)C1 (stereo unspecified) | 6.8
O=C(c1cscn1)N1C[C@@H](Oc2cccnc2)[C@H]2OCCC[C@H]21 | 7.77
COc1ccc(Oc2nccc3occc23)cc1CN1CCCC1 | -24.6
CCC(C(=O)NC1(COC)CCCC1)n1cccn1 (stereo unspecified) | -3.41

SMILES | cytotoxicity at 10 µM [%]
Cc1noc(C(C)N(C)CC(=O)NCCc2ccc(Cl)cc2)n1 (stereo unspecified) | 10.3
Cc1nc(COc2ccc(N(C)S(C)(=O)=O)cc2)sc1C | -2.75
Cc1cc(C)n(CC2CCCCN2CCCS(=O)(=O)N(C)C)n1 (stereo unspecified) | 2.32
CCn1cc(NC(=O)NCC(C)N(C)C)cn1 (stereo unspecified) | -18.8
CC(C)NC(=O)C1CCc2nnc(CNC(=O)c3cccnc3)n21 (stereo unspecified) | 6.94
CCOC(=O)[C@]12CCCN(Cc3cccs3)C[C@H]1CN(C(C)=O)C2 | 4.13
CCCc1nnsc1C(=O)NCC1CCN(c2ncccn2)CC1 | 10.6
CCc1nc(CN(C)C2CCN(CCn3cccn3)C2)no1 (stereo unspecified) | -2.21
CC(C(=O)Nc1ccc2ccccc2c1)N1CCC(n2ccnc2)CC1 (stereo unspecified) | -4
Cc1cnn(C2CN(CC(=O)N(C)Cc3ccc(C)o3)C2)c1 | -15.9
CCOCC1CN(C)Cc2cnn(CC3CCCC3)c21 (stereo unspecified) | -9.7
O[C@H]1[C@H](NCCSc2ccccn2)c2ccccc2C12CCNCC2 | -13.4
O=C(NCC1(c2ccc(F)cc2)CC1)N1CCC2(CCOC2)C1 (stereo unspecified) | -6.72
Cc1oc(C)c(C(=O)NCc2cccnc2N(C)C)c1C | -0.292
O=C(CCc1cc2n(n1)CCN(Cc1ccncc1)C2)N1CCCC1 | -7.97
CC(=O)Oc1ccnc(C(F)(F)F)c1C(C)=O | -11.4
O=C(NCc1ccccn1)[C@]12COC[C@H]1CN(Cc1ccsc1)C2 | 4.91
Cc1cc(C)c(CNC(=O)CC2CCCO2)c(=O)[nH]1 (stereo unspecified) | -10.7
CCc1c(C)nc2ccccc2c1N1CCC(C(=O)NC)CC1 | 3.85
COc1ccc(/C=C/CN2CCN(c3ncccc3C(N)=O)CC2)cc1 | -8.88
Cc1ccc2[nH]c(C3CCN(CC(N)=O)CC3)nc2c1 | 3.23
O=C(CCOc1cccc(Cl)c1)N1CCN(c2cnccn2)CC1 | -0.284
COc1nn(C)c2c1CCCN(C(=O)c1cccs1)C2 | 8.36

SMILES | cytotoxicity at 10 µM [%]
c1ccc(COC2CCN(c3cncc(-n4cccn4)n3)CC2)cc1 | -9.18
Cc1nn(C)c(C)c1CC(=O)N1CCCC(n2ccnc2C)C1 (stereo unspecified) | -5.36
CCOC(=O)c1coc(N2CCC(N3CCC(O)CC3)CC2)n1 | 6.41
Cc1nc(C2CCCN2CC(=O)NCCOc2ccccc2)no1 (stereo unspecified) | -6.54
CCOc1ccc(Cl)c(C(=O)NCCc2ncc[nH]2)n1 | -11.2
Cc1noc([C@@H]2CCO[C@@H]3CCN(Cc4cccs4)C[C@@H]32)n1 | -74.6
Cc1nnc2n1CCN(C(=O)c1cn(-c3ccccc3)nn1)C2 | -146
CN(Cc1ncc(C(C)(C)C)o1)C1CCCN(c2cccnn2)C1 (stereo unspecified) | -16.1
COc1c(C)cnc(CN(C)C2CCN(C3CCOCC3)CC2)c1C | -17.7
O=C(c1cccs1)N1CCCC2(COCCN(c3cccnc3)C2)C1 (stereo unspecified) | -70.3
CNc1cc(N2CCCC2CNCc2cccnc2C)ncn1 (stereo unspecified) | 0.759
O=C(c1cc2ccccc2o1)N1CCN(Cn2cc(Cl)cn2)CC1 | 9.31
O=C(c1n[nH]cc1Cl)N1CCCC(n2nnc3cc(F)ccc32)C1 (stereo unspecified) | -8.55
CCC(=O)N1CCC(NC2CCCC2)C1 (stereo unspecified) | -4.26
N#Cc1cccc(NC2CC(=O)N(CCCc3ccccc3)C2)n1 (stereo unspecified) | 5.82
CN1CCN(C[C@@H]2CN(Cc3c(Cl)cncc3Cl)C[C@@H]2CO)CC1 | -124
CN(CCC#N)C(=O)Cn1nnnc1C(C)(C)C | -46.3
O=C(CCS(=O)(=O)C1CCCC1)N1CCCC1c1ccsc1 (stereo unspecified) | 1.06
CNC(=O)Cc1ccccc1NC(=O)C1CCN(C2CCCCC2)C1 (stereo unspecified) | -0.355
Cc1cnn(CC2CN(Cc3nnc(-c4ccccc4)o3)CCO2)c1 (stereo unspecified) | -6.61
O=c1[nH]c2cc3c(cc2cc1CN1CCCC1c1ccccn1)CCC3 (stereo unspecified) | -2.11
COCCNC(=O)NCCc1cccc(OC)c1O | 9.31
CCNc1nnc(SCC(=O)N2CCN(Cc3ccc(Cl)s3)CC2)s1 | 15.2

SMILES | cytotoxicity at 10 µM [%]
CCc1ccc(C2CCCN2C(=O)CNC(=O)CCC(C)C)o1 (stereo unspecified) | -10.2
Cc1nn(CC(C)C)c(C)c1CC(=O)N1CCCC(NS(C)(=O)=O)C1 (stereo unspecified) | 6.29
c1cc(C2CCN(c3cnccn3)CC2)ccn1 | 3.94
OCC1CCCN1c1cc(NCCc2ccsc2)ncn1 (stereo unspecified) | 8.51
COC1CCN(C(=O)C2CCCC2)CC(=O)N(C)c2ccccc21 (stereo unspecified) | -8.88
COc1ccc(CCC(=O)N2CCCC(n3cncn3)C2)cc1 (stereo unspecified) | -21
CSc1ncccc1C(=O)N1C[C@@H]2CC[C@H]1CN(C(C)=O)C2 | 4.99
CN(C)CCNC(=O)c1ccc(OC2CCN(CC3CC3)CC2)c(Cl)c1 | -6.26
CCCn1cc(-c2cc(C(=O)N(C)C)c3ccc(C)cc3n2)cn1 | 4.99
CN1C(=O)C[C@@H]2[C@@H]1CCN2S(=O)(=O)Cc1ccccc1 | -5.76
COCCOc1ncccc1C(=O)N1CCCC(n2ccnc2C)C1 (stereo unspecified) | -7.52
CC(NC(=O)NCCCOc1ccccc1F)c1nncn1C (stereo unspecified) | -8.77
NCc1ccc(Oc2ccc(F)c(F)c2)cc1C(F)(F)F | -0.587
COCCN1CCN(C(=O)c2ccccc2C(C)=O)[C@H]2CS(=O)(=O)C[C@H]21 | -5.95
O=C(NCc1ccnc(OCC2CC2)c1)C1COc2ccccc2O1 (stereo unspecified) | -3.88
COc1ccc2c(c1)OCC(Cc1cnccc1N)C2 (stereo unspecified) | 4.28
O=C(O)c1ccc(F)c(S(=O)(=O)Nc2ccc(-n3cccn3)c(Cl)c2)c1 | 2.24
CC(C)(C)n1ncc2c1NC(=O)CC2c1cccc(O)c1 (stereo unspecified) | -6.36
Cc1nc2n(n1)CC(Nc1nc(C(F)(F)F)nc3ccccc13)CC2 (stereo unspecified) | -0.978
Cn1cc(Br)c(=O)c(NS(=O)(=O)c2ccc3c(c2)CCC3)c1 | -3.47
Cn1cc(Br)cc(NC(=O)CC2CCC2)c1=O | -8.15
O=C(CN1CCCC1c1nc(Cc2ccc(F)cc2)no1)NC1CC1 (stereo unspecified) | 20.6
C[C@H](C(=O)N1Cc2ccccc2CC2(CCCN2C)C1)c1ccccc1 (stereo partly specified) | 6.42

SMILES | cytotoxicity at 10 µM [%]
O=C(C1=NN(Cc2ccccc2)c2ccccc2S1(=O)=O)N1CCCC1 | -4.65
CC(C)c1nnc(CN2CCCC(c3cc(C(N)=O)[nH]n3)C2)o1 (stereo unspecified) | -29.7
CCS(=O)(=O)CCN1CCN(C(C)c2cccnc2)CC1 (stereo unspecified) | 8.65
CC(=O)N1CCO[C@@H]2CN(S(=O)(=O)c3ccc(F)cc3)CC[C@@H]2C1 | 13.7
O=C(O)c1c(-c2ccncc2)ncc2c1CCN(CC1CCOC1)C2 (stereo unspecified) | -100
FC(F)(F)Oc1cccc(CNC[C@H]2Cn3ccnc3CO2)c1 | 2.21
Cc1ccc(C(=O)N2CC[C@H]3[C@H]2CCN3CC2CCOCC2)cn1 | -73.3
O=C(CN1CCCC1Cn1cncn1)NCCC1=CCCCC1 (stereo unspecified) | -16.5
COc1ccc2cccc(CC(=O)NCCCc3n[nH]c(C)n3)c2c1 | -2.11
CNS(=O)(=O)c1ccc(CN2CCC(c3ccncc3)CC2)cc1 | 10
CNC(=O)Cn1c(CO)cnc1SCc1ccccc1Cl | 2.6
Cc1cc(C2CCCN(C(=O)CN3CCN(C)CC3)C2)n[nH]1 (stereo unspecified) | -4.18
CC(C)CC(=O)N1C[C@H]2CCCN(S(=O)(=O)c3ccc(Cl)s3)[C@H]2C1 | -1.63
O=C(C1=CC2(CCNCC2)c2ccccc21)N1CCCC1 | -2.07
OC(CN1CCN(CC(F)F)CC1)c1ccc(Br)cc1 (stereo unspecified) | -9.88
CC(C)c1cc(C(=O)N(c2ccc(F)cn2)C2CCOCC2)on1 | -9.01
CSc1ccsc1C(=O)NS(=O)(=O)c1cccc(C#N)c1 | 7.49
CN(C)C1COC2(CCN(Cc3nccs3)CC2)C1 (stereo unspecified) | 2.02
COC(=O)c1ccc(N2CCN(C(=O)C(C)C)C(C)C2)cc1 (stereo unspecified) | -10.4
